The subject of assay [1] is Rattus norvegicus. The assay is described as follows: Detoxification of acetaldehyde in aldehyde dehydrogenase inhibitor disuifiram/ethanol-treated rat assessed as reduction of blood acetaldehyde level at 8 mmol/kg, ip administered 1 hr prior to ethanol treatment measured after 1 hr by head space gas chromatographic analysis.
For assay [2], the system named is Rattus norvegicus. As to the kind of experiment: Detoxification of acetaldehyde in ethanol-1-[14C]-treated Sprague-Dawley rat assessed as [14C]-3-acetyl-2,5,5-trimethylthiazolidine-4-carboxylic acid excretion in urine by measuring administered dose of ethanol-1-[14C] at 8 mmol/kg, po administered with 65 mmol/kg ethanol-1-[14C] measured for 24 hrs by inverse isotope dilution method in presence of Ac2O relative to control. Type of assay: functional. An outline of the steps:
(§1)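 Male Sprague-Dawley rats (190–280 g), given the test agent 1 h before ethanol-1-14C (65 mmol/kg, 200 mg/mL in isotonic saline, 0.8–1.4 μCi/rat), or at the same time as it for the simultaneous-dosing lines. Held in metabolism cages for 24 h. Urine plus washings were filtered and 400 mg unlabeled carrier added. The mix was acetylated with Ac2O, purified by preparative TLC and recrystallized from EtOAc to constant specific activity. Radioactivity was then scintillation counted.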

The subject of assay [3] is Rattus norvegicus. The assay is described as follows: Detoxification of acetaldehyde in ethanol-1-[14C]-treated Sprague-Dawley rat assessed as [14C]-3-acetyl-2,5,5-trimethylthiazolidine-4-carboxylic acid excretion in urine by measuring administered dose of ethanol-1-[14C] at 8.1 mmol/kg, ip administered 1 hr prior to 65 mmol/kg ethanol-1-[14C] treatment measured for 24 hrs by inverse isotope dilution method in presence of Ac2O relative to control. Type of assay: functional. In a few lines:
as §1

Assay [4] relates to Rattus norvegicus. As to the kind of experiment: Detoxification of acetaldehyde in aldehyde dehydrogenase inhibitor pyrogallol/ethanol-1-[14C]-treated Sprague-Dawley rat assessed as [14C]-3-acetyl-2,5,5-trimethylthiazolidine-4-carboxylic acid excretion in urine by measuring administered dose of ethanol-1-[14C] at 8.1 mmol/kg, ip administered 1 hr prior to 65 mmol/kg ethanol-1-[14C] treatment measured for 24 hrs by inverse isotope dilution method in presence of Ac2O relative to control. In kind it is functional. Also noted: scale not given: the % may be the effect or the level left. In a few lines: as §1

The test system of assay [5] is Rattus norvegicus. The assay is described as follows: Detoxification of acetaldehyde in ethanol-1-[14C]-treated Sprague-Dawley rat assessed as [14C]-3-acetyl-2,5,5-trimethylthiazolidine-4-carboxylic acid excretion in urine by measuring administered dose of ethanol-1-[14C] at 8.1 mmol/kg, po administered 1 hr prior to 65 mmol/kg ethanol-1-[14C] treatment measured for 24 hrs by inverse isotope dilution method in presence of Ac2O relative to control. In kind it is functional. In a few lines: as §1

Assay [6] has as its system Rattus norvegicus. As to the kind of experiment: Detoxification of acetaldehyde in aldehyde dehydrogenase inhibitor pargyline/ethanol-1-[14C]-treated Sprague-Dawley rat assessed as [14C]-3-acetyl-2,5,5-trimethylthiazolidine-4-carboxylic acid excretion in urine by measuring administered dose of ethanol-1-[14C] at 8.1 mmol/kg, ip administered 1 hr prior to 65 mmol/kg ethanol-1-[14C] treatment measured for 24 hrs by inverse isotope dilution method in presence of Ac2O relative to control. In kind it is functional. Details: scale not given: the % may be the effect or the level left. An outline of the steps:
as §1

Assay [7] relates to Rattus norvegicus. The assay is described as follows: Detoxification of acetaldehyde in aldehyde dehydrogenase inhibitor disuifiram/ethanol-1-[14C]-treated Sprague-Dawley rat assessed as [14C]-3-acetyl-2,5,5-trimethylthiazolidine-4-carboxylic acid excretion in urine by measuring administered dose of ethanol-1-[14C] at 8.1 mmol/kg, po administered 1 hr prior to 65 mmol/kg ethanol-1-[14C] treatment measured for 24 hrs by inverse isotope dilution method in presence of Ac2O relative to control. Type of assay: functional. Details: scale not given: the % may be the effect or the level left. In a few lines:
as §1

Assay [8] relates to Rattus norvegicus. As to the kind of experiment: Detoxification of acetaldehyde in aldehyde dehydrogenase inhibitor disuifiram/ethanol-1-[14C]-treated Sprague-Dawley rat assessed as [14C]-3-acetyl-2,5,5-trimethylthiazolidine-4-carboxylic acid excretion in urine by measuring administered dose of ethanol-1-[14C] at 2 mmol/kg, ip administered first dose at 0.25 hrs prior to 43.5 mmol/kg ethanol-1-[14C] treatment followed by 4 doses of compound at 0.75 hrs, 3 hrs, 5 hrs, 7 hrs measured for 24 hrs by inverse isotope dilution method in presence of Ac2O relative to control. Type of assay: functional. Details: scale not given: the % may be the effect or the level left.

In assay [9] the test system is Rattus norvegicus. As to the kind of experiment: Detoxification of acetaldehyde in ethanol-1-[14C]-treated Sprague-Dawley rat assessed as [14C]-3-acetyl-2,5,5-trimethylthiazolidine-4-carboxylic acid excretion in urine by measuring administered dose of ethanol-1-[14C] at 8.1 mmol/kg, po administered with 65 mmol/kg ethanol-1-[14C] measured for 24 hrs by inverse isotope dilution method in presence of Ac2O relative to control. Type of assay: functional. In a few lines:
as §1

The subject of assay [10] is Rattus norvegicus. As to the kind of experiment: Detoxification of acetaldehyde in ethanol-1-[14C]-treated Sprague-Dawley rat assessed as [14C]-3-acetyl-2-methylthiazolidine-4-carboxylic acid excretion in urine by measuring administered dose of ethanol-1-[14C] at 7.4 mmol/kg, po administered 1 hr prior to 65 mmol/kg ethanol-1-[14C] treatment measured for 24 hrs by inverse isotope dilution method in presence of Ac2O relative to control. Type of assay: functional. An outline of the steps: as §1

Assay [11] has as its system Rattus norvegicus. As to the kind of experiment: Detoxification of acetaldehyde in ethanol-1-[14C]-treated Sprague-Dawley rat assessed as [14C]-3-acetyl-2-methylthiazolidine-4-carboxylic acid in urine by measuring administered dose of ethanol-1-[14C] at 10 mmol/kg, ip administered 1 hr prior to 65 mmol/kg ethanol-1-[14C] treatment measured for 24 hrs by inverse isotope dilution method in presence of Ac2O relative to control. Type of assay: functional. In a few lines: as §1

The subject of assay [12] is Rattus norvegicus. As to the kind of experiment: Detoxification of acetaldehyde in aldehyde dehydrogenase inhibitor disuifiram/ethanol-1-[14C]-treated Sprague-Dawley rat assessed as [14C]-3-acetyl-2-methylthiazolidine-4-carboxylic acid excretion in urine by measuring administered dose of ethanol-1-[14C] at 8.3 mmol/kg, ip administered 1 hr prior to 65 mmol/kg ethanol-1-[14C] treatment measured for 24 hrs by inverse isotope dilution method in presence of Ac2O relative to control. Type of assay: functional. Details: scale not given: the % may be the effect or the level left. An outline of the steps:
as §1

Activity calls are given as the source filed them. No cut-off for these calls is given here.

As for `N[C@@H](CS)C(=O)O` (stereo in doubt), the outcome with Rattus norvegicus [1] was inactive.
For the molecule `CC(=O)NC(C(=O)O)C(C)(C)S` (centres undefined) [N-ACETYL PENICILLAMINE], the Activity with Rattus norvegicus [2] stood at 0%. In addition, the result with Rattus norvegicus [1] was inactive.
In the case of `NC(CCSSCCC(N)C(=O)O)C(=O)O` (racemic), the result in the assay with Rattus norvegicus [1] was inactive.
Take `CC(C)(S)[C@@H](N)C(=O)O` [PENICILLAMINE]: the Activity in the assay on Rattus norvegicus [3] is reported as 0.5%; in the assay with Rattus norvegicus [4] it was 1.1%; in the assay with Rattus norvegicus [5], 1.2%; with Rattus norvegicus [6], 3.3%; in the assay on Rattus norvegicus [7] it was 2.7%; in the assay on Rattus norvegicus [8] it was 7.6%. Further, the Activity in the assay on Rattus norvegicus [9] came to 0.4%. Further, the outcome in the assay on Rattus norvegicus [1] was Active.
Consider `CC(=O)N[C@@H](CS)C(=O)O` [ACETYLCYSTEINE], for which, in the assay with Rattus norvegicus [10], the Activity is given as 0%. The outcome in the assay on Rattus norvegicus [1] was inactive.
Consider `NC1CCSC1=O` (racemic), for which the result with Rattus norvegicus [1] was inactive.
The same measure, in the same setting: the entry for `NC(CCS)C(=O)O` (racemic) is “inactive”.
Take `N[C@@H](CS)C(=O)O` (stereo in doubt; 2) [CYSTEINE]: the Activity in the assay with Rattus norvegicus [11] and with Rattus norvegicus [12] was 0% throughout.
With `N[C@@H](CS)C(=O)O` (stereo in doubt; 2), in the assay on Rattus norvegicus [1], the result was inactive.

The record behind these values is ChEMBL document CHEMBL3272120, “2,5,5-Trimethylthiazolidine-4-carboxylic acid, a D(-)-penicillamine-directed pseudometabolite of ethanol. Detoxication mechanism for acetaldehyde” (1978).
